Reference: PubChem BioAssay AID624340 (The Scripps Research Institute Molecular Screening Center, 2012)
Where “and” joins values, the source holds several entries; their conditions need not be identical. Equal values may be shown once. Calls of active or inactive are those of the source.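 How the source made its calls: active means IC50 at or below 10 µM; inactive means IC50 above 10 µM.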

Target: Insulin-degrading enzyme (Homo sapiens) (UniProt P14735)
Experiment: IDE inhibition with fluorogenic peptide, late-stage follow-up, artefact control for IDE inhibitor project, biochemical, FRET1 substrate, fluorescence, round 2 (AID 624340)
Details: recombinant WT IDE
How it was run: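 Read-out basis – IC50 from sigmoidal fit of initial-rate percent activity · Test system – recombinant WT IDE · Repeats – triplicate · Buffer or medium – pH 7.4 HEPES, NaCl, MgCl2, BSA buffer · Schedule – kinetic read every 2 min over 2 h, 22 °C · Control set – DMSO-only wells as 100%, no-enzyme wells as 0% · Signal – fluorescence at 335/385 nm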

Insulin-degrading enzyme (Homo sapiens), sequence (P14735 whole entry, looked up): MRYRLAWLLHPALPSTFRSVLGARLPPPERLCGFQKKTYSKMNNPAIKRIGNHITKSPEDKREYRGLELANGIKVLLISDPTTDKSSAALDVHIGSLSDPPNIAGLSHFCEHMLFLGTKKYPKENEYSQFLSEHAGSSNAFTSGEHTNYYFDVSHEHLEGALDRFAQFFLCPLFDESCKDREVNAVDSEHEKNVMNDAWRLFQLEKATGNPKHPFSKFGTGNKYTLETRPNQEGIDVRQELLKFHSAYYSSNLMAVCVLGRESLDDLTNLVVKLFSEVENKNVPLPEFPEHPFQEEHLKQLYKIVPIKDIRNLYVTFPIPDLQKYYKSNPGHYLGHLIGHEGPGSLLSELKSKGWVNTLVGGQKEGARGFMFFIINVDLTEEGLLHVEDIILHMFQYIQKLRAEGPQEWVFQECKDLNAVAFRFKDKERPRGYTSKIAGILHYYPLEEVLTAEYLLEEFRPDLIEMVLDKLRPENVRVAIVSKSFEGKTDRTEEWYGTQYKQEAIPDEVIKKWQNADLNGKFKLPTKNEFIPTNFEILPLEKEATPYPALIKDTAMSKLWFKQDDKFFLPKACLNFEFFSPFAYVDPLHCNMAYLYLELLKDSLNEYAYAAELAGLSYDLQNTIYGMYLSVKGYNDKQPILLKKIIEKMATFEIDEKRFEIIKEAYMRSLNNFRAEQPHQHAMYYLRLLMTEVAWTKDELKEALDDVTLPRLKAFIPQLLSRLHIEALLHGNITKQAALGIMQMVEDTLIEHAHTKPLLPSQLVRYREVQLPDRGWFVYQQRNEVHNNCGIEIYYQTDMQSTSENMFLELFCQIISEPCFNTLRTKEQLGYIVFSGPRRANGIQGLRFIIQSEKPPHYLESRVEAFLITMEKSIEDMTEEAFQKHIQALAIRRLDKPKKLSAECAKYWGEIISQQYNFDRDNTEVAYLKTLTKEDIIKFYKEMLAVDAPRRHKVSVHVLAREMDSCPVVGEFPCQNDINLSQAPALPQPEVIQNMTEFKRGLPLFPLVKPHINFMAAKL

| SMILES | IC50 |
| --- | --- |
| Cc1ccc(COCc2nnc(SCc3nc4ccccc4[nH]3)n2Cc2ccco2)cc1 | > 100 µM (inactive) |
| COc1ccc(C(=O)N2CCN(C(=O)C(c3ccccc3)c3ccccc3)CC2)cc1OC | > 100 µM (inactive) |
| O=C(c1ccc(Oc2ccc(F)cc2)cc1)N1CCN(C(=O)C2COc3ccccc3O2)CC1 (stereo not given) | > 100 µM (inactive) |
| Clc1ccc(COCc2nnc(SCc3nc4ccccc4[nH]3)n2Cc2ccco2)cc1 | > 100 µM (inactive) |
| COc1ccc(C(=O)N2CCN(C(=O)C3CC(=O)N(c4ccccc4)C3)CC2)cc1OC (stereo not given) | > 100 µM (inactive) |
| COc1cc(C(=O)N2CCN(C(=O)C3COc4ccccc4O3)CC2)cc(Cl)c1OC (stereo not given) | > 100 µM (inactive) |
| COc1ccc(C(=O)N2CCN(C(=O)COc3ccccc3)CC2)cc1OC | > 100 µM (inactive) |
| COc1ccc(C(=O)N2CCN(C(=O)CCc3c[nH]c4ccccc34)CC2)cc1OC | > 100 µM (inactive) |
| COc1ccc(OCC(=O)N2CCN(C(=O)c3ccc(OC)c(OC)c3)CC2)cc1 | > 100 µM (inactive) |
| O=C(c1ccc(Oc2ccccc2)cc1)N1CCN(C(=O)C2COc3ccccc3O2)CC1 (stereo not given) | > 100 µM (inactive) |
| c1coc(Cn2c(SCc3nc4ccccc4[nH]3)nnc2-c2ccco2)c1 | > 100 µM (inactive) |
| COc1cccc(C(=O)N2CCN(C(=O)C3COc4ccccc4O3)CC2)c1 (stereo not given) | inactive |
| COc1ccc(C(=O)N2CCN(C(=O)COc3ccc(Cl)cc3)CC2)cc1OC | > 100 µM (inactive) |
| Cc1nc(COc2ccc(C(=O)N3CCN(C(=O)C4COc5ccccc5O4)CC3)cc2)cs1 (stereo not given) | > 100 µM (inactive) |
| c1ccc(-c2nnc(SCc3nc4ccccc4[nH]3)n2Cc2ccco2)nc1 | > 100 µM (inactive) |

Second part, the compound after the results:

| IC50 | SMILES |
| --- | --- |
| > 100 µM (inactive) | c1coc(Cn2c(SCc3nc4ccccc4[nH]3)nnc2-c2cccs2)c1 |
| 5.89 µM and > 100 µM (inactive) | COc1ccc(C(=O)N2CCN(C(=O)C3COc4ccccc4O3)CC2)cc1 (stereo not given) |
| > 100 µM (inactive) | c1coc(Cn2c(SCc3nc4ccccc4[nH]3)nnc2-c2cnccn2)c1 |
| > 100 µM (inactive) | O=C(c1ccc(OCC2CCCO2)cc1)N1CCN(C(=O)C2COc3ccccc3O2)CC1 (stereo not given) |
| > 100 µM (inactive) | Cc1ccc(-c2nnc(SCc3nc4ccccc4[nH]3)n2Cc2ccco2)cc1 |
| > 100 µM (inactive) | COc1ccc(C(=O)N2CCN(C(=O)COc3ccc(C)cc3)CC2)cc1OC |
| > 100 µM (inactive) | c1ccc(-c2nnc(SCc3nc4ccccc4[nH]3)n2Cc2ccco2)cc1 |
| inactive | CC(=O)Nc1ccccc1C(=O)N1CCN(C(=O)C2COc3ccccc3O2)CC1 (stereo not given) |
| > 100 µM (inactive) | CCOc1ccc(C(=O)N2CCN(C(=O)C3COc4ccccc4O3)CC2)cc1 (stereo not given) |
| inactive | O=C(c1ccc2nc(C(F)(F)F)[nH]c2c1)N1CCN(C(=O)C2COc3ccccc3O2)CC1 (stereo not given) |
